Assay [1] has as its system Staphylococcus aureus. Put plainly: Antibacterial activity against Staphylococcus aureus ATCC 29213 assessed as inhibition of bacterial growth incubated for 18 hrs by spectrophotometric method. It is filed as functional. The method in brief: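 Racemic compounds tested against standardized S. aureus strain 29213 cultures following CLSI procedure; MIC recorded; n = 2 independent assays, each with duplicate technical replicates.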

The test system of assay [2] is Staphylococcus aureus. Put plainly: (§1) Inhibition of recombinant Staphylococcus aureus DHFR expressed in Escherichia coli BL21 (DE3) using dihydrofolate as substrate and NADPH as cofactor incubated for 2.8 mins. The essentials:
(§2)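 Recombinant S. aureus DHFR expressed in E. coli BL21 (DE3). Reaction reconstituted with NADPH and varied inhibitor concentrations (racemates, diluted from 10 mM DMSO stock), started by adding dihydrofolate. Run at 30 °C, rate followed 2.8 min over linear range. 50% activity point from 4-parameter fit of rate vs concentration. IC50 converted to Ki by Cheng-Prusoff using previously measured KM. n ≥ 3 independent assays, duplicate technical replicates.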

Assay [3] can be described thus: as §1. The method in brief: as §2

Converted amounts (≈) assume the structure as drawn. The source made the active and inactive calls. The rule behind the calls is not given here.

As for `COc1cc(Cc2cnc(N)nc2N)cc(/C=C/C(=O)N2N=Cc3ccccc3C2C(C)C)c1OC` (configuration not stated), the MIC with Staphylococcus aureus [1] is 0.188 µg/mL (≈ 0.385 µM). For the same compound, the inhibition result in the assay on Staphylococcus aureus [2] was “Active”.
For the compound `CCCC1c2ccccc2C=NN1C(=O)/C=C/c1cc(Cc2cnc(N)nc2N)cc(OC)c1OC` (configuration not stated), in the assay on Staphylococcus aureus [1], the MIC is 0.0625 µg/mL (≈ 0.128 µM). Besides, the Ki in assay [3] turned out to be 1.2 nM.
Turning to `CCC(CC)C1c2ccccc2C=NN1C(=O)/C=C/c1cc(Cc2cnc(N)nc2N)cc(OC)c1OC` (configuration not stated), the inhibition result in the assay on Staphylococcus aureus [2] is “inactive”.
As to `COc1cc2c(cc1OC)C(C1CC1)N(C(=O)/C=C/c1cc(Cc3cnc(N)nc3N)cc(OC)c1OC)N=C2` (racemic), the minimum inhibitory concentration (MIC) with Staphylococcus aureus [1] worked out at 1 µg/mL (≈ 1.84 µM). Besides, in assay [3], the Ki turned out to be 0.7 nM.
For the compound `COc1cc(Cc2cnc(N)nc2N)cc(/C=C/C(=O)N2N=Cc3ccccc3C2c2ccc(C)cc2)c1OC` (configuration not stated), the MIC with Staphylococcus aureus [1] stood at 0.046 µg/mL (≈ 0.086 µM). Moreover, the inhibition result in the assay on Staphylococcus aureus [2] is “inactive”.
On to `COc1cc(Cc2cnc(N)nc2N)cc(/C=C/C(=O)N2N=Cc3ccccc3C2c2ccccc2)c1OC` (configuration not stated), for which the inhibition result with Staphylococcus aureus [2] was “Active”.
Still for that read-out and setting: the result for `COc1cc(Cc2cnc(N)nc2N)cc(/C=C/C(=O)N2N=Cc3ccccc3C2C2CCCCC2)c1OC` (configuration not stated) reads “Active”.
As for `COc1cc(Cc2cnc(N)nc2N)cc(/C=C/C(=O)N2N=Cc3ccccc3C2CCC(F)(F)F)c1OC` (configuration not stated), in the assay with Staphylococcus aureus [2], the inhibition result was “Active”.
Turning to `COc1cc(Cc2cnc(N)nc2N)cc(/C=C/C(=O)N2N=Cc3ccccc3C2C=C(C)C)c1OC` (configuration not stated), the inhibition entry in the assay with Staphylococcus aureus [2] was “Active”.
Turning to `CCCC1c2cc(C)c(C)cc2C=NN1C(=O)/C=C/c1cc(Cc2cnc(N)nc2N)cc(OC)c1OC` (racemic), the MIC in the assay on Staphylococcus aureus [1] is 0.5 µg/mL (≈ 0.972 µM). In assay [3], the Ki is 1.2 nM.
Regarding `COc1cc(Cc2cnc(N)nc2N)cc(/C=C/C(=O)N2N=Cc3ccccc3C2c2cc(C)cc(C)c2)c1OC` (configuration not stated), the inhibition result in the assay on Staphylococcus aureus [2] was “inactive”.
For the compound `CCCC1c2cc(OC)c(OC)cc2C=NN1C(=O)/C=C/c1cc(Cc2cnc(N)nc2N)cc(OC)c1OC` (racemic), the MIC with Staphylococcus aureus [1] is 1 µg/mL (≈ 1.83 µM). Also, the inhibitory constant (Ki) in assay [3] was 1.1 nM.
On to `COc1cc(Cc2cnc(N)nc2N)cc(/C=C/C(=O)N2N=Cc3ccccc3C2CC(C)C)c1OC` (configuration not stated), for which the inhibition result with Staphylococcus aureus [2] is “Active”.
`COc1ccc(CC2c3ccccc3C=NN2C(=O)/C=C/c2cc(Cc3cnc(N)nc3N)cc(OC)c2OC)cc1` (configuration not stated): the Ki in assay [3] worked out at 1.2 nM.
For `COc1cc(Cc2cnc(N)nc2N)cc(/C=C/C(=O)N2N=Cc3ccccc3C2Cc2ccc(C)cc2)c1OC` (configuration not stated), in the assay on Staphylococcus aureus [1], the MIC worked out at 0.25 µg/mL (≈ 0.456 µM). Besides, in assay [3], the inhibitory constant (Ki) was determined as 2.3 nM.

As a reminder, the MIC is the least concentration at which growth counts as inhibited. By Ki is commonly meant a dissociation constant, usually derived from enzyme kinetics or from competition with a known ligand.

These data come from ChEMBL document CHEMBL4765346, “Inhibitor design to target a unique feature in the folate pocket of Staphylococcus aureus dihydrofolate reductase” (Eur J Med Chem, 2020).
